Tested on: MS2 coat protein
Test: apparent Kd, MS2 coat protein; higher = weaker binding; RNA-MaP array; FMN 200 µM where present
Procedure, shortened: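 The apparent Kd is reported as the median of filtered per-cluster binding-curve fits. To get these curves, designs transcribed by stalled E. coli RNA polymerase on Illumina sequencing-chip clusters were titrated with SNAP-549-labelled MS2 coat protein from 0.7 or 1.5 nM, doubling to 3 µM. Titrations were run without and then with constant ligand in 100 mM Tris-HCl pH 7.5, 80 mM KCl, 4 mM MgCl2, BSA, DTT, yeast tRNA and Tween-20, and green signal was normalised to red-channel RNA signal and control-cluster median Fmax.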

[1] = designed as: OFF switch for flavin mononucleotide, no ligand
[2] = ligand present: flavin mononucleotide, designed as: OFF switch for flavin mononucleotide
[3] = designed as: ON switch for flavin mononucleotide, no ligand
[4] = ligand present: flavin mononucleotide, designed as: ON switch for flavin mononucleotide

Row | Sequence | apparent Kd [1] | apparent Kd [2] | apparent Kd [3] | apparent Kd [4]
1 | GACUGUCUAGGAUAUGCGACGUUUUACAUGAGGAUCACCCAUGUUGUCUGCGUGUGUGUGGCAGAAGGAGACAAAC | 13 nM | 19.9 nM |  | 
2 | AAACACGGACAUGAGGAUCACCCAUGUGGCGAAAGCCUAGGGAGAAGGCAGUAUGCAAAGCAUUCUGAGGAUAUUCAUACCGUG |  |  | 160 nM | 13.4 nM
3 | GAUUACAAGUAAGGAUAUGUAUAUGAAACAUAUACAGAAGGUACAUGAGGAUCACCCAUGUUCUUGCAAAGCGAAUAUGUAAUC | 17.3 nM | 21 nM |  | 
4 | AACCCUUGUGUUAGGAUAUGUCACUACCAUAUGCGACAGAAGGAACAUGAGGAUCACCCAUGUGAGUUAGCCAA | 42.8 nM | 91.1 nM |  | 
5 | AGCUGGUGACAGCAAGAAACUUCACAUGAGGAUCACCCAUGUAGAAGGCUGUACGGUUACCGUACAGAGGAUAUACAUUGAAGU | 7.16 nM | 13.3 nM |  | 
6 | UUAGGCGACCAGAAGGGUGACAUGAGGAUCACCCAUGUAGAUGUGUUCCCGCUUGGGAGCCGUCCACAGGAUAUGGUUGGUUAG |  |  | 35.7 nM | 16.8 nM
7 | UCGAUCGGAGGAUAUACUAAUACAACUACUGAAGUGUCAAAACAUGAGGAUCACCCAUGUAGAAGGCCGAUAUA | 21.8 nM | 24.3 nM |  | 
8 | GGAUAGGACAGAGGAUAUCCGUGCUAGAGAUACUAGCAAAAUUUCCUCACAUGAGGAUCACCCAUGUAGAAGGCUGUCCUAUCG | 5.98 nM | 11.7 nM |  | 
9 | UGAUAGGACAGAGGAUAUGCCGAUAGGAUUUACUAUCGAAGAAUCCUCACAUGAGGAUCACCCAUGUAGAAGGCUGUCCUAUCU | 7.36 nM | 35.9 nM |  | 
10 | UUAAAUCAUGUAGGAUAUGCAUGGCGAAGCUACGCAGAAGGACAUGAGGAUCACCCAUGUUAUAGCUACCGAUAAAGGUGGCAA | 84.3 nM | 214 nM |  | 
11 | GUACCUUAUGAGAAGGCGAUCAUAAAACGUGAUCGAGGAUAUCAUGAAAACAUGAGGAUCACCCAUGUAUGGGUAUUAUGGUAC |  |  | 36 nM | 19.3 nM
12 | GUGUGAAUAGGAGGAUAUAUACAACAUGAGGAUCACCCAUGUACCCGUGUAGUAGAAGGUUUGUUUUUAUAUAAUAUUAUAUUU |  |  | 26.8 nM | 21.6 nM
13 | AGCACGAAAGUGCAACGAUGUACGAGAAGGACAUGAGGAUCACCCAUGUAGGAGUAACUCCAAAUGUAGGAUAUCGUACAUCGA | 568 nM | 79 nM |  | 
14 | AAAAAGUGAGGAUAUCGGAAAAAAAAAAAAAAAAAAAAAAACGAGAAGGCACAUGAGGAUCACCCAUGUAAAAA | 42.3 nM | 33.6 nM |  | 
15 | AGGAAGUGAGGAUAUGCUGCUCGUCACUUGCGUGAUGAGUAGCAGAAGGCACAUGAGGAUCACCCAUGUAAAGA | 40.2 nM | 55.1 nM |  | 
16 | AUAUUUGAUGAGGAUAUCGUUGUGGGUAUAUAGCGAGAAGGCAUUACAUGAGGAUCACCCAUGUAGUGUGGGUU | 25.9 nM | 37 nM |  | 
17 | GGUGGACAUGAGGAUCACCCAUGUGAGGAUAUCGGCUGGCUACUGGCUGACGGCUGCUCGAGAAGGCGCAUUGU | 40 nM | 73.6 nM |  | 
18 | GGAUGUCAAAGACAUCCAUAACGAACAUGAGGAUCACCCAUGUAGGAUAUGCUACUCAAAGAGUAGCAGAAGGACAUGUGCCUU | 33.6 nM | 269 nM |  | 
19 | UGGUACAUGGGAGGAUAUGGGUAGAUAACAUGAGGAUCACCCAUGUUAAGAAAUGCCGAAAGGCACUAGAAGGCCCAUGUACCU |  |  | 637 nM | 46.7 nM
20 | GAGUGACACCAGAAGGGCCAGGAAAGAACACUGGUAGGAUAUGGAGCGCCCUCGUAACGACCGACAUGAGGAUCACCCAUGUCC |  |  | 117 nM | 28.1 nM

— the EternaBench riboswitch data
